# Assay results taken from article PMC5378063 (Medicinal chemistry (Shariqah (United Arab Emirates)), 2009).
# Columns and labels:
# [1] = tested on: M.smegmatis Takeo; test: MIC, agar dilution method; format: cell-based
# [2] = tested on: M.tuberculosis H37Rv INHr; test: MIC, agar dilution method; format: cell-based, Mycobacterium tuberculosis
# [3] = tested on: M.fortuitum NIHJ1615; test: MIC, agar dilution method; format: cell-based
# [4] = tested on: M.aurum; test: MIC, agar dilution method; format: cell-based
# [5] = tested on: M.avium Flamingo; test: MIC, agar dilution method; format: cell-based
# [6] = tested on: M.tuberculosis H37Rv; test: MIC, agar dilution method; format: cell-based, Mycobacterium tuberculosis
# [7] = tested on: bacterial growth; test: In vitro rescue studies with vitamin K supplementation; format: cell-based; conditions: 22a ~2μM; vitamin K even at 400 μM
# [8] = tested on: M.intracellulare ATCC15984; test: MIC, agar dilution method; format: cell-based
# [9] = tested on: nonreplicating Mtb; test: Killing of nonreplicating bacteria, Wayne low oxygen model; format: cell-based, Mycobacterium tuberculosis
# In short: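 Aerobic preculture diluted 100-fold into tubes sealed with rubber septa, degassed with N₂ and held anaerobically for 24 days, into nonreplicating phase 2 of a modified Wayne model. Test compound in degassed solution was added and incubation continued for 96 h. Suspensions were then diluted and plated, grown aerobically at 37 °C, and colonies counted.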
# [10] = tested on: M.bovis BCG Tokyo; test: MIC, agar dilution method; format: cell-based
# [11] = tested on: DosS or DosR; test: DosS/DosR upregulation; format: cell-based, Mycobacterium tuberculosis; conditions: unpublished data
# [12] = tested on: M.tuberculosis H37Rv RFPr; test: MIC, agar dilution method; format: cell-based, Mycobacterium tuberculosis
# [13] = 10 μg/mL, 96 h exposure after 24 days anaerobic
# [14] = Mycobacterium tuberculosis, H37RV
# [15] = Mycobacterium intracellulare, ATCC15984
# [16] = Mycobacterium tuberculosis variant bovis BCG, BCG
smiles,measurement,setting,value
"C=CCN(C)CCCCCCCCOc1ccc(C(=O)c2ccc(Cl)cc2)c(O)c1 [22a, allylaminomethanone-A]",MIC,[1],12.5 µg/mL
same,MIC,"[2]; M.tuberculosis H37Rv INHr, agar dilution",1.5 µg/mL
same,MIC,[3],12.5 µg/mL
same,MIC,[4],6.3 µg/mL
same,MIC,"[5]; M.avium Flamingo, agar dilution",6.3 µg/mL
same,MIC,"[6]; M.tuberculosis H37Rv, agar dilution",1.0 µg/mL
same,rescue of bacterial growth by supplementation with vitamin K,[7],not completely rescued
same,MIC,"[8]; M.intracellulare ATCC15984, agar dilution",6.3 µg/mL
same,more effective in killing nonreplicating bacteria than ethambutol,[9]; [13],320 fold
same,more effective in killing nonreplicating bacteria than isoniazid,[9]; [13],180 fold
same,more effective in killing nonreplicating bacteria than rifampicin,[9]; [13],3 fold
same,colonies after treatment of nonreplicating Mtb,"[9]; 50 μg/mL, 96 h exposure",no countable colonies
same,MIC,"[10]; M.bovis BCG Tokyo, agar dilution",3.1 µg/mL
same,upregulation of DosS or DosR,[11],did not upregulate
same,MIC,"[12]; M.tuberculosis H37Rv RFPr, agar dilution",1.5 µg/mL
"NNC(=O)c1ccncc1 [INH, isoniazid]",MIC,[2]; [14],> 25 µg/mL
same,MIC,[5]; Mycobacterium avium,> 25 µg/mL
same,MIC,[6]; [14],0.1 µg/mL
same,MIC,[8]; [15],12.5 µg/mL
same,MIC,[10]; [16],0.1 µg/mL
same,MIC,[12]; [14],0.05 µg/mL
"CO[C@H]1/C=C/O[C@@]2(C)Oc3c(C)c(O)c4c(O)c(c(/C=N/N5CCN(C)CC5)c(O)c4c3C2=O)NC(=O)/C(C)=C\C=C\[C@H](C)[C@H](O)[C@@H](C)[C@@H](O)[C@@H](C)[C@H](OC(C)=O)[C@@H]1C [RFP, rifampicin]",MIC,[5]; Mycobacterium avium,3.1 µg/mL
same,MIC,[6]; [14],0.2 µg/mL
same,MIC,[8]; [15],3.1 µg/mL
same,MIC,[10]; [16],0.1 µg/mL
same,MIC,[12]; [14],> 25 µg/mL
